Tests used:
[1] = biological target: Mitogen-activated protein kinase kinase kinase 2 (Homo sapiens) (UniProt Q9Y2U5); experiment: Inhibition of recombinant full length human MEKK2 assessed as residual activity at 10 uM using myelin basic protein as substrate incubated for 40 mins in presence of [gamma-33ATP by scintillation counting based radiometry assay relative to control
[2] = biological target: Serine/threonine-protein kinase ULK3 (Homo sapiens) (UniProt Q6PHR2); experiment: Inhibition of recombinant human full length ULK3 assessed as residual activity at 10 uM using casein as substrate incubated for 40 mins in presence of [gamma33P]ATP by scintillation counting based radiometry assay relative to control
[3] = biological target: Mast/stem cell growth factor receptor Kit (Homo sapiens) (UniProt P10721); experiment: Inhibition of recombinant human C-Kit (544 to end residues) using poly(Glu, Tyr) 4:1 as substrate assessed as residual activity at 10 uM in presence of [gamma-33ATP] by scintillation counting based radiometry assay relative to control
[4] = system: A549; experiment: Inhibition of hippo signalling protein in human A549 cells assessed as increase in CTGF mRNA expression level incubated for 24 hrs by qRT-PCR analysis; format: cell-based
Procedure, shortened: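 A549-CTGF cells were exposed to compound or 0.1% DMSO for 24 h before total RNA extraction. Endogenous CTGF mRNA was quantified by real-time PCR. Data were mean ± SEM (n=4) and compared by Student's t-test.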

[5] = biological target: Cyclin-dependent kinase 1/cyclin B1 (Homo sapiens) (UniProt P06493+P14635); experiment: Inhibition of recombinant full length human CDK1/CyclinB assessed as residual activity at 10 uM using Histone H1 as substrate incubated for 40 mins in presence of [gamma-33ATP] by scintillation counting based radiometry assay relative to control; format: protein-complex assay
[6] = system: Proto-oncogene tyrosine-protein kinase Src (Homo sapiens), P12931 [T341M]; experiment: Inhibition of recombinant full length human SRC T341M mutant assessed as residual activity at 10 uM using GGEEEEYFELVKK as substrate incubated for 40 mins in presence of [gamma33P]ATP by scintillation counting based radiometry assay relative to control
[7] = biological target: Interleukin-1 receptor-associated kinase 1 (Homo sapiens) (UniProt P51617); experiment: Inhibition of human IRAK1 (194 to end residues) assessed as residual activity at 10 uM using myelin basic protein as substrate after 40 mins by [gamma-33ATP] radiometric assay relative to control
[8] = biological target: Mitogen-activated protein kinase 9 (Homo sapiens) (UniProt P45984); experiment: Inhibition of human JNK2alpha2 assessed as residual activity at 10 uM using ATF2 as substrate after 40 mins by [gamma-33ATP] radiometric assay relative to control
[9] = biological target: Insulin receptor (Homo sapiens) (UniProt P06213); experiment: Inhibition of human IR (1005 to 1310 residues) assessed as residual activity at 10 uM using KKSRGDYMTMQIG as substrate after 40 mins by [gamma-33ATP] radiometric assay relative to control
[10] = system: Mast/stem cell growth factor receptor Kit (Homo sapiens), P10721 [D816H]; experiment: Inhibition of recombinant human C-Kit D816H mutant (544 to end residues) assessed as residual activity at 10 uM poly(Glu, Tyr) 4:1 as substrate incubated 40 mins in presence of [gamma-33ATP] by scintillation counting based radiometry assay relative to control
[11] = biological target: Activated CDC42 kinase 1 (Homo sapiens) (UniProt Q07912); experiment: Inhibition of human ACK1 (1 to 389 residues) assessed as residual activity at 10 uM using EFPIYDFLPAKKK as substrate incubated for 40 mins in presence of [gamma-33ATP] by scintillation counting based radiometry assay relative to control
[12] = biological target: Cyclin-dependent kinase-like 3 (Homo sapiens) (UniProt Q8IVW4); experiment: Inhibition of recombinant full length human CDKL3 assessed as residual activity at 10 uM using RRRFRPASPLRGPPK as substrate incubated for 120 mins in presence of [gamma-33ATP] by scintillation counting based radiometry assay relative to control
[13] = biological target: Homeodomain-interacting protein kinase 3 (Homo sapiens) (UniProt Q9H422); experiment: Inhibition of human HIPK3 (161 to 562 residues) assessed as residual activity at 10 uM using myelin basic protein as substrate after 40 mins by [gamma-33ATP] radiometric assay relative to control
[14] = biological target: Ribosomal protein S6 kinase alpha-5 (Homo sapiens) (UniProt O75582); experiment: Inhibition of recombinant human MSK1 (2 to end residues) assessed as residual activity at 10 uM using GRPRTSSFAEGKK as substrate incubated for 40 mins in presence of [gamma-33ATP by scintillation counting based radiometry assay relative to control
[15] = biological target: Serine/threonine-protein kinase MARK2 (Homo sapiens) (UniProt Q7KZI7); experiment: Inhibition of recombinant full-length human PAR1Balpha assessed as residual activity at 10 uM using KKKVSRSGLYRSPSMPENLNRPR as substrate measured after 40 mins in presence of [gamma33P]ATP by scintillation counting based radiometry assay relative to control
[16] = biological target: CDK4/Cyclin D3 (Homo sapiens) (UniProt P11802+P30281); experiment: Inhibition of recombinant full length human CDK4/CyclinD3 assessed as residual activity at 10 uM using Rb fragment as substrate incubated for 40 mins in presence of [gamma-33ATP] by scintillation counting based radiometry assay relative to control; format: protein-complex assay
[17] = biological target: Serine/threonine-protein kinase PAK 1 (Homo sapiens) (UniProt Q13153); experiment: Inhibition of recombinant human PAK1 (150 to end residues) assessed as residual activity at 10 uM using RRRLSFAEPG as substrate measured after 40 mins in presence of [gamma33P]ATP by scintillation counting based radiometry assay relative to control
[18] = system: Hepatocyte growth factor receptor (Homo sapiens), P08581 [Y1230H]; experiment: Inhibition of recombinant human MET A1209G/V1290L/Y1248H mutant (974 to end residues) assessed as residual activity at 10 uM using KKKGQEEEYVFIE as substrate incubated for 40 mins in presence of [gamma-33ATP by scintillation counting based radiometry assay relative to control
[19] = biological target: Dual specificity mitogen-activated protein kinase kinase 3 (Homo sapiens) (UniProt P46734); experiment: Inhibition of recombinant human MKK3 assessed as residual activity at 10 uM by scintillation counting based radiometry assay relative to control
[20] = biological target: Tyrosine-protein kinase Fes/Fps (Homo sapiens) (UniProt P07332); experiment: Inhibition of recombinant human FES (2 to end residues) assessed as residual activity at 10 uM using poly(Glu, Tyr) 4:1 as substrate at 40 mins in presence of [gamma-33ATP] by scintillation counting based radiometry assay relative to control
[21] = biological target: Cyclin-Y/Cyclin-dependent kinase 16 (Homo sapiens) (UniProt Q00536+Q8ND76); experiment: Inhibition of recombinant full length human CDK16/cyclinY assessed as residual activity at 10 uM using PKSPKARKKL as substrate incubated for 120 mins in presence of [gamma-33ATP] by scintillation counting based radiometry assay relative to control; format: protein-complex assay

Mitogen-activated protein kinase 9 (Homo sapiens), sequence (P45984 whole entry, looked up, the tested form may be a part): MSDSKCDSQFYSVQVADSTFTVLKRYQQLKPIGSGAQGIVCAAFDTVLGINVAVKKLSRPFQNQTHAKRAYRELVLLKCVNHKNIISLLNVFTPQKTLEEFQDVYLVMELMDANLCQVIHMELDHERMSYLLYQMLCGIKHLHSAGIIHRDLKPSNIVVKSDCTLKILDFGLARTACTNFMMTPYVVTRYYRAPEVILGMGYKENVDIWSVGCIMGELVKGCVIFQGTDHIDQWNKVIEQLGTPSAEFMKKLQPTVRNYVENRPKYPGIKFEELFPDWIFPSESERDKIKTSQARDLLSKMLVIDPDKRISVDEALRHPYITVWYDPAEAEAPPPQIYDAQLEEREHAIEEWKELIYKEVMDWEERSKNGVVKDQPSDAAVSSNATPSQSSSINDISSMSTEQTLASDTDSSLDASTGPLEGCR
Activated CDC42 kinase 1 (Homo sapiens), sequence (Q07912 whole entry, looked up, the tested form may be a part): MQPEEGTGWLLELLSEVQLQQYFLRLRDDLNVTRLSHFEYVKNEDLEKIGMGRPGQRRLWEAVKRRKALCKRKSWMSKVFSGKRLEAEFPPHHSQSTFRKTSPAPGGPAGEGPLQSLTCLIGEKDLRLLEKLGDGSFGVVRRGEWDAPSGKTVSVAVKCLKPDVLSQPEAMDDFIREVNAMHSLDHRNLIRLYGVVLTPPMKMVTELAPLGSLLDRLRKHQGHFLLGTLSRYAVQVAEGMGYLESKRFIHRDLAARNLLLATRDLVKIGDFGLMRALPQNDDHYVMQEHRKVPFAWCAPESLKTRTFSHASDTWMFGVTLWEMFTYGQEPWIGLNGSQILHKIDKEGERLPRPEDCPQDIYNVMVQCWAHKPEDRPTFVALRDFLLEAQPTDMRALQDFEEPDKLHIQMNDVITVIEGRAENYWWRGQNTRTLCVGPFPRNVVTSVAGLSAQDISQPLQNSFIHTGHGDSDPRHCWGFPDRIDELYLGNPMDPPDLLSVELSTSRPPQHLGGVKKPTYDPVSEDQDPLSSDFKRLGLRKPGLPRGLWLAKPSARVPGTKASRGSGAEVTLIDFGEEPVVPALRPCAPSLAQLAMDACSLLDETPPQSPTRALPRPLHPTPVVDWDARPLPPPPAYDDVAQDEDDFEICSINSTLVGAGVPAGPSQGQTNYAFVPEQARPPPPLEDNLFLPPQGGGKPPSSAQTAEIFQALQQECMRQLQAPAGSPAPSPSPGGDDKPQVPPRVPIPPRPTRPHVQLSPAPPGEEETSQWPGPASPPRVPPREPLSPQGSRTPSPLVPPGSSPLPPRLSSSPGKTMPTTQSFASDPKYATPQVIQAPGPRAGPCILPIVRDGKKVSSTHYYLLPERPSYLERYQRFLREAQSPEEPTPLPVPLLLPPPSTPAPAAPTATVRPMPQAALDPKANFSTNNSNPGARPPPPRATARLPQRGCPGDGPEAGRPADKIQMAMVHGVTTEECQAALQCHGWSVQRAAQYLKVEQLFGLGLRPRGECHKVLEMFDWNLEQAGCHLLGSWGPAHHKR
Dual specificity mitogen-activated protein kinase kinase 3 (Homo sapiens), sequence (P46734 whole entry): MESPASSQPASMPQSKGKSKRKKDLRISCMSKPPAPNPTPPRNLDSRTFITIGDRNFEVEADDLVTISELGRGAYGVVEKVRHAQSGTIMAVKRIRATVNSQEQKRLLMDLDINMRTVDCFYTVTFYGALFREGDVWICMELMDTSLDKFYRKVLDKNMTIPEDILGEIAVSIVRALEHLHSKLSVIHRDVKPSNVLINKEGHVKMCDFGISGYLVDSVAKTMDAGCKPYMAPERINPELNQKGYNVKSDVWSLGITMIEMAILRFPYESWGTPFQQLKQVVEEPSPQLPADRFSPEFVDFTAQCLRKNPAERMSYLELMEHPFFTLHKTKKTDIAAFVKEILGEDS
Interleukin-1 receptor-associated kinase 1 (Homo sapiens), sequence (P51617 whole entry, looked up): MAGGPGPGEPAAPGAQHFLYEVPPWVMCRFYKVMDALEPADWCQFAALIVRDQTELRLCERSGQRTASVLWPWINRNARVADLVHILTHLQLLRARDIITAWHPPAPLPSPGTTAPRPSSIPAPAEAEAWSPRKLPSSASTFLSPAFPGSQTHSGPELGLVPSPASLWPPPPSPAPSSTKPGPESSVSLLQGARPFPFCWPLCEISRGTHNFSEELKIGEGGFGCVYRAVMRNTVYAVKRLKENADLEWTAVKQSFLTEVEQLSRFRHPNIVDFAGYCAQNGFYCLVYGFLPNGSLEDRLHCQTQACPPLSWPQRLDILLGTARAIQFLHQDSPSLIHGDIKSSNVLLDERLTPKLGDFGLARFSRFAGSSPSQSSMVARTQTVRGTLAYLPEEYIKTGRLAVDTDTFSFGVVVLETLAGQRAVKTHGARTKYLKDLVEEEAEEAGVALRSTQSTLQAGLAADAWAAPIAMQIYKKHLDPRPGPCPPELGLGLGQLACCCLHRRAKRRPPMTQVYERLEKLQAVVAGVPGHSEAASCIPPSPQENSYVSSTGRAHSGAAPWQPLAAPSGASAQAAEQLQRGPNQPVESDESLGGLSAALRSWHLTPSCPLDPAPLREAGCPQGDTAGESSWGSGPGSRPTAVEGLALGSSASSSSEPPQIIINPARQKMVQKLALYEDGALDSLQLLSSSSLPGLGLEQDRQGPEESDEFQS
Mitogen-activated protein kinase kinase kinase 2 (Homo sapiens), sequence (Q9Y2U5 whole entry): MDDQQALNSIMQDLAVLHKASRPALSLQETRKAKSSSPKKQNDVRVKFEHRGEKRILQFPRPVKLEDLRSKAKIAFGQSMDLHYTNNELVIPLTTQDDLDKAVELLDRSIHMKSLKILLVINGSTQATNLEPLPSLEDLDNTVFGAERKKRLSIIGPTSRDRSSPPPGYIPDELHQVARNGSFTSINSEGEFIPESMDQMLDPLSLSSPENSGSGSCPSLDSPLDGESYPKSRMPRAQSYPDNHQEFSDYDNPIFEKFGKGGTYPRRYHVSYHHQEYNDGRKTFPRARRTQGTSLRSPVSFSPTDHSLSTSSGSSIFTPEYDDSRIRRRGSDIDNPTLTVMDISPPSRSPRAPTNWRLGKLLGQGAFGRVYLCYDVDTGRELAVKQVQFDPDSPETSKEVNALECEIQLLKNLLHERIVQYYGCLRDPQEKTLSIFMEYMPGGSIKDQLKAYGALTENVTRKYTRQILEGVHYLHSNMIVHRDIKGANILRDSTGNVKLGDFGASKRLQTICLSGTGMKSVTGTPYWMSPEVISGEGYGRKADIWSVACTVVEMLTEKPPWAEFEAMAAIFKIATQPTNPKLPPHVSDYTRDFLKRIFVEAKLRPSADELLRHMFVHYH
Insulin receptor (Homo sapiens), sequence (P06213 28-758 limits assumed): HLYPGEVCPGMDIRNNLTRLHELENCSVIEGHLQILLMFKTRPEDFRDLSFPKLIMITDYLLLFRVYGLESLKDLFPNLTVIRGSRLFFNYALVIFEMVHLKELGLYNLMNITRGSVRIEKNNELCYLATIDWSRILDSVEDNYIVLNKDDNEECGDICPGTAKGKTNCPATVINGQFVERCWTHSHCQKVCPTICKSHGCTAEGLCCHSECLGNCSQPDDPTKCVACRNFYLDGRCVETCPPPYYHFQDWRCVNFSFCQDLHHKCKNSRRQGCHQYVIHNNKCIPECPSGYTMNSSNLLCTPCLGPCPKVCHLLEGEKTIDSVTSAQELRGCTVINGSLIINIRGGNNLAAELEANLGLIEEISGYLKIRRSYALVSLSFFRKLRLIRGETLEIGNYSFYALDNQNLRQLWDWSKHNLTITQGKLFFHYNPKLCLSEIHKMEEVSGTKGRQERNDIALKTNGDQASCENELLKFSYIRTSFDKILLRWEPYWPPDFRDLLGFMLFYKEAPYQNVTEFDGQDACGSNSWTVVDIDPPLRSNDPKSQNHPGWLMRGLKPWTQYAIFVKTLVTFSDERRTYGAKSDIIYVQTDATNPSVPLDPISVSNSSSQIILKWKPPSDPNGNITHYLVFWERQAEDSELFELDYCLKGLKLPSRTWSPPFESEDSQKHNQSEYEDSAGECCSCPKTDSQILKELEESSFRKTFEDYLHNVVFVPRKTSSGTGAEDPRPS
Insulin receptor (Homo sapiens), sequence (P06213 763-1382 limits assumed): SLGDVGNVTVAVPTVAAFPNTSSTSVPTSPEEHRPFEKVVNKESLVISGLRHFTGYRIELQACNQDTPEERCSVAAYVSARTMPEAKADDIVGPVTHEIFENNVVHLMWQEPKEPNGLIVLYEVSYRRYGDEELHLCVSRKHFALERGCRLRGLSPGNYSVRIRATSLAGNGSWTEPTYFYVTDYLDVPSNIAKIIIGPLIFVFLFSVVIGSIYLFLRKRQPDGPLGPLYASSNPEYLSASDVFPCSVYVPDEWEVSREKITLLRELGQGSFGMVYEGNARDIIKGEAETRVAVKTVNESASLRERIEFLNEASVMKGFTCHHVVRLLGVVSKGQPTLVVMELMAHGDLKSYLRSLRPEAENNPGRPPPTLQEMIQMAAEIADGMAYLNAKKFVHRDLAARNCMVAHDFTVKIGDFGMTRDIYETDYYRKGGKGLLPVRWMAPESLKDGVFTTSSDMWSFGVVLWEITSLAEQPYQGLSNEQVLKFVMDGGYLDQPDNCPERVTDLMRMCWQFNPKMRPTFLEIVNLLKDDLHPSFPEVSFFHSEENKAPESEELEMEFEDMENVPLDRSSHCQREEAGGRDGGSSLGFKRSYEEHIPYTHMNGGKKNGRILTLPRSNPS
Serine/threonine-protein kinase ULK3 (Homo sapiens), sequence (Q6PHR2 whole entry): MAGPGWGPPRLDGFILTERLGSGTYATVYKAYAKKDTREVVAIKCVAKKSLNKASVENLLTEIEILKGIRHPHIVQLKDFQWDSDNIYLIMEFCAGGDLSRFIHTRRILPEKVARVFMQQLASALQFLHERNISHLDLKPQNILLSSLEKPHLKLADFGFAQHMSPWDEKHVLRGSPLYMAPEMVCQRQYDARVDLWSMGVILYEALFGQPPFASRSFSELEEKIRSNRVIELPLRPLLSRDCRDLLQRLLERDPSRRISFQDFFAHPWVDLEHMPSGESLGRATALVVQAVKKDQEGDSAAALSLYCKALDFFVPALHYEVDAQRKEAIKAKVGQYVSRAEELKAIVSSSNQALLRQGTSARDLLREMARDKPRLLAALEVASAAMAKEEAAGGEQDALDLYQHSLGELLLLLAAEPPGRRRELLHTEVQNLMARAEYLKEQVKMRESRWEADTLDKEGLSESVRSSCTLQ

## C[C@@H](c1ccccc1)n1nnc2cnc3ccc(-c4cnc5[nH]ccc5c4)cc3c21
[1]
  Activity: 107%
[2]
  Activity: 94%
[3]
  Activity: 103%
[4]
  inhibition: Dose-dependent effect
[5]
  Activity: 63%
[6]
  Activity: 74%
[7]
  Activity: 84%
[8]
  Activity: 95%
[9]
  Activity: 64%
[10]
  Activity: 8%
[11]
  Activity: 22%
[12]
  Activity: 104%
[13]
  Activity: 75%
[14]
  Activity: 55%
[15]
  Activity: 85%
[16]
  Activity: 74%
[17]
  Activity: 92%
[18]
  Activity: 79%
[19]
  Activity: 115%
[20]
  Activity: 41%
[21]
  Activity: 106%
